From PubChem BioAssay
TRPC4 block: TRPC4 (mouse) channel inhibition; HEK293 TRPC4beta/mu-opioid, DAMGO-evoked Fluo4 calcium flux; stronger effect = lower value; actives 0.39% (n = 300,000); AID 2247; B-score at 10 µM;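 active = B-score over 3 SD under the library average, no early fluorescence shift, positive overall ratio signal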
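Assay system: HEK293 cells with stable TRPC4beta plus mu-opioid receptor expression. Dosing: single dose. Measured by: Fluo4 Ca2+ flux fluorescence. Also added: DAMGO in two steps, submaximal then maximal. Read-out: B score from integrated Fluo4 fluorescence ratio.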
TRPC6 activator: activates the mouse TRPC6 cation channel | actives 0.13% (n = 310,000) | HEK293-TRPC6 membrane potential dye fluorescence; stronger effect = higher value | Q61143 | B-score at 10 µM;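 active = B-score of the integrated fluorescence ratio above library mean plus 3 SD, and starting fluorescence ratio within library mean plus 5 SD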;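 note: higher score means more depolarization so channel activation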
TRPC6 inhibitor: inhibitors of mouse TRPC6 channel | Q61143 | HEK293-TRPC6, membrane potential dye, ACh-evoked depolarization; stronger effect = lower value | B-score at 10 µM | actives 1.1% (n = 310,000) | AID 2553;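 active = B-score under library mean minus 3 SD, initial fluorescence not abnormally high, positive integrated signal ratio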;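 note: B-score derived from integrated fluorescence ratio over the kinetic read; more negative B-score means stronger inhibition of depolarization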
TRPC4 PAM: TRPC4 (mouse) allosteric potentiation | B-score at 10 µM | HEK293 TRPC4beta/mu-opioid, DAMGO EC20, Fluo-4 Ca2+ flux; stronger effect = higher value | actives 0.42% (n = 310,000) | Q9QUQ5;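 active = B-score of calcium response area above 5 SD of library B-scores, with initial fluorescence ratio within 5 SD of library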;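 note: B-score of integrated fluorescence ratio over time as area under calcium response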
TRPC4 agonist: opens the mouse TRPC4 cation channel; Q9QUQ5; HEK293 TRPC4beta/mu-opioid, Fluo4 calcium fluorescence; stronger effect = higher value; B-score at 10 µM; actives 0.49% (n = 310,000); AID 2237;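 active = B-score above 5 SD of library B-scores, and initial fluorescence ratio not above library mean plus 5 SD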;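 note: positive B-score marks a calcium rise read as TRPC4 activation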
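Incubation: 45 min room-temperature Fluo4 loading, 110 s read / System: HEK293 cells stably co-expressing mouse TRPC4beta and mu-opioid receptor / Signal: Fluo4 fluorescence, kinetic / Control set: buffer (low) and maximal DAMGO (high) / Measure: integrated baseline-normalised fluorescence ratio, converted to per-well B score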
The depositor's hits bear a star. Only some compounds are listed: those with a hit (about 2.3% of all), similar ones and a draw of the others.

What do the screens show for `Cc1ccc2cc(CCNC(=O)Cc3cccs3)c(=O)[nH]c2c1`?
TRPC4 block: inactive; TRPC6 activator: inactive; TRPC6 inhibitor: inactive; TRPC4 PAM: inactive; TRPC4 agonist: inactive

What do the screens show for `OCC1(CCc2ccccc2)CCN(Cc2c(F)ccc(F)c2F)CC1`?
TRPC4 block: inactive; TRPC6 activator: inactive; TRPC6 inhibitor: inactive; TRPC4 PAM: inactive; TRPC4 agonist: inactive

What do the screens show for `COc1ccc(C2C(C(N)=O)=C(C)Nc3nc(CCCO)nn32)cc1` (stereo not given)?
TRPC4 block: inactive; TRPC6 activator: inactive; TRPC6 inhibitor: inactive; TRPC4 PAM: inactive; TRPC4 agonist: inactive

What do the screens show for `COc1ccccc1N(C(=O)c1snc(C(N)=O)c1N)C(C(=O)NCc1ccccc1)c1ccc(O)cc1` (stereo not given)?
TRPC4 block: -8*; TRPC6 activator: inactive; TRPC6 inhibitor: inactive; TRPC4 PAM: inactive; TRPC4 agonist: inactive

Results for CCOC(=O)N1CCC(NC(=O)c2cn(-c3ccc(OC)cc3)c(=O)c3ccccc23)CC1 ?
TRPC4 block: inactive; TRPC6 activator: inactive; TRPC6 inhibitor: inactive; TRPC4 PAM: inactive; TRPC4 agonist: inactive

What do the screens show for `CC(=O)NNS(=O)(=O)c1ccc(-c2cc(C(F)(F)F)n(C)n2)s1`?
TRPC4 block: inactive; TRPC6 activator: inactive; TRPC6 inhibitor: inactive; TRPC4 PAM: inactive; TRPC4 agonist: inactive

How did CCCn1c(SCC(=O)N2c3ccccc3Sc3ccccc32)nc2c1c(=O)n(C)c(=O)n2C do in these assays?
TRPC4 block: inactive; TRPC6 activator: inactive; TRPC6 inhibitor: inactive; TRPC4 PAM: 77*; TRPC4 agonist: inactive

Results for Oc1c(Br)cc(Br)c(/C=N/n2c(-c3ccccc3)n[nH]c2=S)c1Br ?
TRPC4 block: inactive; TRPC6 activator: inactive; TRPC6 inhibitor: inactive; TRPC4 PAM: 28*; TRPC4 agonist: inactive

What do the screens show for `COc1cccc2c(=O)cn[nH]c12`?
TRPC4 block: inactive; TRPC6 activator: inactive; TRPC6 inhibitor: inactive; TRPC4 PAM: inactive; TRPC4 agonist: inactive

Results for CCC1CCCCN1CCN1C(=O)C2C(C(=O)Nc3ccc(OC)cc3)C3C=CC2(O3)C1C(=O)NC1CCCCC1 (stereo not given) ?
TRPC4 block: -6*; TRPC6 activator: inactive; TRPC6 inhibitor: inactive; TRPC4 PAM: inactive; TRPC4 agonist: inactive

Results for CCOC(=O)[C@@H]1CCN(Cc2ccccc2)C[C@H]1c1ccccc1 ?
TRPC4 block: -7*; TRPC6 activator: inactive; TRPC6 inhibitor: inactive; TRPC4 PAM: inactive; TRPC4 agonist: inactive

Results for N=c1c(C(=O)NC2CCCC2)cc2c(=O)n3ccccc3nc2n1CCN1CCOCC1 ?
TRPC4 block: inactive; TRPC6 activator: inactive; TRPC6 inhibitor: inactive; TRPC4 PAM: inactive; TRPC4 agonist: inactive

What do the screens show for `CC1CCCCN1CCCNC(=O)c1nn(C)c2c1CSc1ccccc1-2` (stereo not given)?
TRPC4 block: -7*; TRPC6 activator: inactive; TRPC6 inhibitor: inactive; TRPC4 PAM: inactive; TRPC4 agonist: inactive

What do the screens show for `COc1ccc(CCN(C)C(=O)c2cc(S(=O)(=O)N3CCCCCC3)ccc2OC)cc1OC`?
TRPC4 block: inactive; TRPC6 activator: inactive; TRPC6 inhibitor: inactive; TRPC4 PAM: inactive; TRPC4 agonist: inactive

Results for CC(C)OP(=O)(c1ccc(N(C)C)cc1)C(O)c1ccc(C(C)C)cc1 (stereo not given) ?
TRPC4 block: inactive; TRPC6 activator: inactive; TRPC6 inhibitor: inactive; TRPC4 PAM: inactive; TRPC4 agonist: inactive

What do the screens show for `Cc1ccc(CNC(=O)Cn2nnc3ccccc3c2=O)cc1`?
TRPC4 block: inactive; TRPC6 activator: inactive; TRPC6 inhibitor: inactive; TRPC4 PAM: inactive; TRPC4 agonist: inactive

What do the screens show for `COc1ccc(CNCc2cn(-c3cccc(F)c3)nc2-c2ccc(C)o2)cc1`?
TRPC4 block: inactive; TRPC6 activator: inactive; TRPC6 inhibitor: inactive; TRPC4 PAM: inactive; TRPC4 agonist: 103*

How did CCOC(=O)C1(CCc2ccccc2)CCN(C(=O)CN2CCOC2=O)CC1 do in these assays?
TRPC4 block: inactive; TRPC6 activator: inactive; TRPC6 inhibitor: inactive; TRPC4 PAM: inactive; TRPC4 agonist: inactive

What do the screens show for `Cc1cccc(Cn2c(=O)c3c(nc4n3CCCN4Cc3ccccc3)n(C)c2=O)c1`?
TRPC4 block: inactive; TRPC6 activator: inactive; TRPC6 inhibitor: inactive; TRPC4 PAM: 20*; TRPC4 agonist: inactive

How did C1CCN(c2nc(N3CCCCC3)nc(N3CCNCC3)n2)CC1 do in these assays?
TRPC4 block: inactive; TRPC6 activator: inactive; TRPC6 inhibitor: inactive; TRPC4 PAM: 22*; TRPC4 agonist: inactive

What do the screens show for `CCCCC1C2=C(CC(C)(C)CC2=O)OC2=C1C(=O)CC(C)(C)C2`?
TRPC4 block: inactive; TRPC6 activator: inactive; TRPC6 inhibitor: inactive; TRPC4 PAM: 14*; TRPC4 agonist: inactive

How did CCCC(=O)N/C(N)=N/c1nc(C)c2ccccc2n1 do in these assays?
TRPC4 block: inactive; TRPC6 activator: inactive; TRPC6 inhibitor: inactive; TRPC4 PAM: 19*; TRPC4 agonist: inactive

How did O=C(O)c1cccc(S(=O)(=O)N2CCCC2)c1 do in these assays?
TRPC4 block: inactive; TRPC6 activator: inactive; TRPC6 inhibitor: inactive; TRPC4 PAM: inactive; TRPC4 agonist: inactive

Results for O=C(NCc1ccccn1)C1CCCN(Cc2cnn(-c3ccccc3)c2-n2cccc2)C1 (stereo not given) ?
TRPC6 activator: inactive; TRPC6 inhibitor: inactive; TRPC4 PAM: inactive; TRPC4 agonist: 53*

Results for COCCNC(=O)C(=O)NCC(c1ccc2c(c1)OCO2)N1CCN(c2ccc(F)cc2)CC1 (stereo not given) ?
TRPC4 block: inactive; TRPC6 activator: inactive; TRPC6 inhibitor: inactive; TRPC4 PAM: inactive; TRPC4 agonist: inactive

Results for CC(=O)N1CCCc2cc(S(=O)(=O)N3CCN(C4CCCCC4)CC3)ccc21 ?
TRPC4 block: inactive; TRPC6 activator: inactive; TRPC6 inhibitor: inactive; TRPC4 PAM: inactive; TRPC4 agonist: 57*

Results for Cc1nc(=S)c2ccccc2[nH]1 ?
TRPC4 block: inactive; TRPC6 activator: inactive; TRPC6 inhibitor: inactive; TRPC4 PAM: inactive; TRPC4 agonist: inactive

Results for CCOC(=O)c1c(NC(NC(C)=O)C(Cl)(Cl)Cl)sc2c1CCCC2 (stereo not given) ?
TRPC4 block: inactive; TRPC6 activator: inactive; TRPC6 inhibitor: inactive; TRPC4 PAM: 21*; TRPC4 agonist: inactive

How did CC(C)NC(=O)c1nn(C)c2ccccc12 do in these assays?
TRPC4 block: inactive; TRPC6 activator: inactive; TRPC6 inhibitor: inactive; TRPC4 PAM: inactive; TRPC4 agonist: inactive

What do the screens show for `O=C(c1ccc([N+](=O)[O-])cc1)N1CCN(c2ncc(Br)cn2)CC1`?
TRPC4 block: inactive; TRPC6 activator: inactive; TRPC6 inhibitor: inactive; TRPC4 PAM: inactive; TRPC4 agonist: 219*

What do the screens show for `COc1ccc(C(=O)Nc2ccccc2N2CCN(C(=O)c3ccccc3)CC2)cc1Br`?
TRPC4 block: -6*; TRPC6 activator: inactive; TRPC6 inhibitor: inactive; TRPC4 PAM: inactive; TRPC4 agonist: inactive
